Converted amounts (≈) assume the structure as drawn. The source made the active and inactive calls. No cut-off for these calls is given here.
Columns and labels:
[1] = tested on: Serratia marcescens; experiment: Antibacterial activity against Serratia marcescens ATCC 13880 measured after 18 hrs by CLSI broth dilution method; type: functional; settings: ATCC 13880, 18 h
How it was run: (§1)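 Broth MIC in Mueller-Hinton II broth following CLSI, compounds dissolved in DMSO. Strains subcultured twice on tryptic soy agar before testing. Growth read after 35 °C, 18 h.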

[2] = Dissociation constant, pKa1 of compound in 0.1 M NaOH by potentiometric analysis; type: physicochemical
[3] = tested on: Candida parapsilosis; experiment: Antifungal activity against Candida parapsilosis ATCC 22019 assessed as decrease in fungal cell growth at 0.78 to 12.5 mg/L incubated for 24 hrs by CLSI broth dilution method; type: functional; settings: Lodderomyces parapsilosis, ATCC 22019, 24 h
How it was run: (§2)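 Yeast broth dilution in RPMI 1640 with 2% glucose, compounds in DMSO. Yeasts pre-grown on Sabouraud dextrose agar. Growth read after 35 °C, 24 h.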

[4] = tested on: Candida tropicalis; experiment: Antifungal activity against Candida tropicalis IBA 171 assessed as decrease in fungal cell growth at 0.78 to 12.5 mg/L incubated for 24 hrs by CLSI broth dilution method; type: functional; settings: IBA 171, 24 h; how it was run: as §2
[5] = tested on: Meyerozyma guilliermondii; experiment: Antifungal activity against Candida guilliermondii IBA 155 assessed as decrease in fungal cell growth at 0.78 to 12.5 mg/L incubated for 24 hrs by CLSI broth dilution method; type: functional; settings: IBA 155, 24 h; how it was run: as §2
[6] = tested on: Saccharomyces cerevisiae; experiment: Antifungal activity against Saccharomyces cerevisiae ATCC 9763 assessed as decrease in fungal cell growth at 0.78 to 12.5 mg/L incubated for 24 hrs by CLSI broth dilution method; type: functional; settings: ATCC 9763, 24 h
How it was run: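 Yeast strain subcultured on Sabouraud dextrose agar for 24–48 h at 30 °C before testing. Compounds dissolved in DMSO.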

[7] = tested on: Pichia kudriavzevii; experiment: Antifungal activity against Candida krusei ATCC 6258 assessed as diameter of zone inhibition incubated for 24 hrs by CLSI disc diffusion method; type: functional
How it was run: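 Yeast disc diffusion on Mueller-Hinton agar supplemented with 2% glucose and 0.5 mg/L methylene blue. Compounds in DMSO. Yeasts subcultured on Sabouraud dextrose agar before testing. Zones read after 35 °C, 24 h.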

[8] = tested on: Staphylococcus epidermidis; experiment: Antibacterial activity against Staphylococcus epidermidis ATCC 12228 measured after 18 hrs by CLSI broth dilution method; type: functional; settings: ATCC 12228, 18 h; how it was run: as §1
[9] = tested on: Enterococcus faecalis; experiment: Antibacterial activity against Enterococcus faecalis ATCC 29212 measured after 18 hrs by CLSI broth dilution method; type: functional; settings: ATCC 29212, 18 h; how it was run: as §1
[10] = tested on: Staphylococcus aureus; experiment: Bactericidal activity against Staphylococcus aureus ATCC 6538P measured after 18 hrs by CLSI broth dilution method; type: functional
How it was run: (§3)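 Strains stored at -80 °C and subcultured twice on tryptic soy agar before testing. Compounds dissolved in DMSO. […] MBC then determined per CLSI recommendations.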

[11] = tested on: Staphylococcus epidermidis; experiment: Bactericidal activity against Staphylococcus epidermidis ATCC 12228 measured after 18 hrs by CLSI broth dilution method; type: functional; settings: ATCC 12228, 18 h; how it was run: as §3
[12] = tested on: Enterococcus faecalis; experiment: Bactericidal activity against Enterococcus faecalis ATCC 29212 measured after 18 hrs by CLSI broth dilution method; type: functional; settings: ATCC 29212, 18 h; how it was run: as §3
[13] = tested on: Bacillus subtilis; experiment: Antibacterial activity against Bacillus subtilis ATCC 6633 assessed as diameter of zone inhibition measured after 18 hrs by CLSI disc diffusion method; type: functional
How it was run: (§4)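 Disc diffusion on Mueller-Hinton II agar. Compounds dissolved in DMSO. Strains stored at -80 °C and subcultured twice on tryptic soy agar before testing. Inhibition zones read after 35 °C, 18 h.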

[14] = tested on: Proteus mirabilis; experiment: Antibacterial activity against Proteus mirabilis ATCC 12453 measured after 18 hrs by CLSI broth dilution method; type: functional; settings: ATCC 12453, 18 h; how it was run: as §1
[15] = tested on: Enterobacter cloacae; experiment: Antibacterial activity against Enterobacter cloacae DSM 6234 measured after 18 hrs by CLSI broth dilution method; type: functional; settings: DSM 6234, 18 h; how it was run: as §1
[16] = tested on: Proteus mirabilis; experiment: Antibacterial activity against Proteus mirabilis ATCC 12453 assessed as diameter of zone inhibition measured after 18 hrs by CLSI disc diffusion method; type: functional; how it was run: as §4
[17] = tested on: Stenotrophomonas maltophilia; experiment: Antibacterial activity against Stenotrophomonas maltophilia ATCC 13637 assessed as diameter of zone inhibition measured after 18 hrs by CLSI disc diffusion method; type: functional; how it was run: as §4
[18] = tested on: Enterobacter cloacae; experiment: Antibacterial activity against Enterobacter cloacae DSM 6234 assessed as fold reduction of MIC in presence of efflux pump inhibitor PAbetaN incubated for 18 hrs by broth microdilution method; type: functional
How it was run: (§5)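 MICs determined with and without PAβN at 50 mg/L in Mueller-Hinton broth containing 1 mM MgSO₄. 2-fold serial dilutions per CLSI. Fold change taken from the paired MICs after 35 °C, 18 h.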

[19] = tested on: Stenotrophomonas maltophilia; experiment: Antibacterial activity against Stenotrophomonas maltophilia ATCC 13637 assessed as fold reduction of MIC in presence of efflux pump inhibitor PAbetaN incubated for 18 hrs by broth microdilution method; type: functional; how it was run: as §5
[20] = tested on: Klebsiella pneumoniae; experiment: Inhibition of beta lactamase KPC-2 in Klebsiella pneumoniae 75 assessed as potentiation of ceftazidime-induced antibacterial activity by measuring ceftazidime MIC at 16 mg/L incubated for 18 hrs by broth dilution method (reference value: […] mg/L)
[21] = target: Class A carbapenemase KPC-2 (Escherichia coli) (UniProt A8DS27); experiment: Inhibition of beta lactamase KPC-2 in Escherichia coli 76 assessed as potentiation of ceftazidime-induced antibacterial activity by measuring ceftazidime MIC at 16 mg/L incubated for 18 hrs by broth dilution method (reference value: >[…] mg/L)
[22] = target: Class A carbapenemase KPC-2 (Escherichia coli) (UniProt A8DS27); experiment: Inhibition of beta lactamase KPC-2 in Escherichia coli 76 assessed as potentiation of meropenem-induced antibacterial activity by measuring meropenem MIC at 16 mg/L incubated for 18 hrs by broth dilution method (reference value: >[…] mg/L)
[23] = tested on: Escherichia coli; experiment: Inhibition of beta lactamase KPC-3 in Escherichia coli 82 TR assessed as potentiation of meropenem-induced antibacterial activity by measuring meropenem MIC at 16 mg/L incubated for 18 hrs by broth dilution method (reference value: 2 mg/L)
[24] = tested on: Klebsiella pneumoniae; experiment: Inhibition of beta lactamase KPC-3 in Klebsiella pneumoniae 83 assessed as potentiation of meropenem-induced antibacterial activity by measuring meropenem MIC at 16 mg/L incubated for 18 hrs by broth dilution method (reference value: […] mg/L)
[25] = Cytotoxicity against human MRC5 cells assessed as cell viability at 1 ug/ml incubated for 72 hrs by MTT assay; type: cell-based; settings: read-out: Activity
How it was run: (§6)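 MRC-5 pd30 human fibroblasts grown in MEM with 10% FBS, 2 mM L-glutamine, penicillin/streptomycin and 1% non-essential amino acids at 37 °C, 5% CO2. Exponentially growing cells trypsinized and seeded at 8×10^3 cells/well, then dosed 18 h later with 2-fold dilutions (0.5% DMSO final) for 72 h. MTT (1 mg/ml final) added for 1 h at 37 °C, formazan dissolved in DMSO, OD read at 570 nm. Four replicates, expressed as % viable versus control.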

[26] = Cytotoxicity against human MRC5 cells assessed as cell viability at 2 ug/ml incubated for 72 hrs by MTT assay; type: cell-based; settings: read-out: Activity; how it was run: as §6
[27] = Cytotoxicity against human MRC5 cells assessed as cell viability at 8 ug/ml incubated for 72 hrs by MTT assay; type: cell-based; settings: read-out: Activity; how it was run: as §6
[28] = tested on: Serratia marcescens; settings: ATCC 13880

| Structure (SMILES) | MIC [1] [mg/L] | pKa [2] | MIC [3] [mg/L] | MIC [4] [mg/L] | MIC [5] [mg/L] | MIC [6] [mg/L] | diameter of the inhibition zone (DIZ) [7] | MIC [8] [mg/L] | MIC [9] [mg/L] | diameter of the inhibition zone (DIZ) [13] [mm] | MIC [14] [mg/L] | MIC [15] [mg/L] | diameter of the inhibition zone (DIZ) [16] | diameter of the inhibition zone (DIZ) [17] [mm] | fold change (FC) [18] | fold change (FC) [19] | MIC [20] [mg/L] | MIC [21] [mg/L] | MIC [22] [mg/L] | MIC [23] [mg/L] | also measured |
| --- | --- | --- | --- | --- | --- | --- | --- | --- | --- | --- | --- | --- | --- | --- | --- | --- | --- | --- | --- | --- | --- |
| C[Si]1(C)OB(O)c2ccc(B(O)O)cc21 | > 400 | 7.7 | 200 (≈ 901 µM) | 200 (≈ 901 µM) | > 400 | 100 (≈ 451 µM) | inactive | 50 (≈ 225 µM) | 200 (≈ 901 µM) | 19 | > 400 | > 400 | inactive | 12 | 16 | 8 | 64 | > 64 | > 64 | 0.25 | MBC [10]: 200 mg/L (≈ 901 µM); MBC [11]: 100 mg/L (≈ 451 µM); MBC [12]: 400 mg/L (≈ 1800 µM); MIC [24]: 8 mg/L; viability at 72 h, 1 ug/ml [25]: 117%; viability at 72 h, 2 ug/ml [26]: 124%; viability at 72 h, 8 ug/ml [27]: 126%; DIZ [28]: inactive |
| C[Si]1(C)OB(O)c2ccc(F)c(F)c21 | > 400 | 6.1 | 12.5 (≈ 58.4 µM) | 6.25 (≈ 29.2 µM) | 3.12 (≈ 14.6 µM) | 12.5 (≈ 58.4 µM) | 17 mm | 50 (≈ 234 µM) | 100 (≈ 467 µM) | 28 | > 400 | > 400 | 12 mm | 13 | 32 | 16 | > 64 | > 64 | > 64 | 2 | MIC [24]: 32 mg/L; viability at 72 h, 1 ug/ml [25]: 114%; viability at 72 h, 2 ug/ml [26]: 113%; viability at 72 h, 8 ug/ml [27]: 111%; DIZ [28]: inactive |
| C[Si]1(C)OB(O)c2cc3c(c(F)c21)COB3O | > 400 | 6.3 | 50 (≈ 198 µM) | 100 (≈ 397 µM) | 400 (≈ 1590 µM) | 100 (≈ 397 µM) | inactive | 6.25 (≈ 24.8 µM) | 100 (≈ 397 µM) | 29 | > 400 | > 400 | inactive | 14 | 64 | 16 | > 64 | > 64 | > 64 | 1 | MBC [10]: 400 mg/L (≈ 1590 µM); MBC [11]: 400 mg/L (≈ 1590 µM); MIC [24]: 32 mg/L; viability at 72 h, 1 ug/ml [25]: 112%; viability at 72 h, 2 ug/ml [26]: 116%; viability at 72 h, 8 ug/ml [27]: 105%; DIZ [28]: inactive |
